Bioassay records as filed in PubChem.
Only some compounds are listed: those with a hit (about 3% of all), similar ones and a draw of the others.
MITF TRPM1 HTS – increases MITF-driven TRPM1 promoter luciferase signal | SK-MEL-5 TRPM1-promoter luciferase, 24 h; % of positive control, neutral wells = 0 | activation, % at 12.5 µM | hit rate 0.75% among 300,000 | AID 588334;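 active means mean activation of at least 80% with every replicate also reaching 80%; inconclusive means mean reaches 80% but some replicate falls short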;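 further: 0% = neutral control wells and 100% = parthenolide positive control wells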
NSD2 inh – inhibitors of human histone methyltransferase NSD2. NSD2 peptide methylation, AlphaScreen, 120 min. inhibition, % at 12.5 µM. hit rate 0.54% among 310,000; in the data active means inhibition above about 50%
Casp6 inh – blocks human caspase-6 cleavage activity. hit rate 0.53% among 350,000. inhibition, % at 12.5 µM. purified caspase-6, Z-VEID-R110 cleavage fluorescence;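 active means mean inhibition across replicates at least about 35%, with every replicate also reaching that limit, limit read from the data; inconclusive means only one of the two criteria met; inactive means neither criterion met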;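 further: 0% = median of neutral control wells and 100% = no fluorescence left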
Target sequence (P55212 24-179 limits assumed): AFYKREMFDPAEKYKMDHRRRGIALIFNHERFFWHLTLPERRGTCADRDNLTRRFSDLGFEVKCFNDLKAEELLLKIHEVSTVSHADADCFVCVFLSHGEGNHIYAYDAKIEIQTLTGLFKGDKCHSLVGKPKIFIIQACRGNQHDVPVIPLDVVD
Target sequence (P55212 194-293 limits assumed): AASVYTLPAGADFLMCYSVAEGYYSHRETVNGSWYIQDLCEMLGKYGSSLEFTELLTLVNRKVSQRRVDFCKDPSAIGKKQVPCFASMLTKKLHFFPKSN
esBAF inh – blocks esBAF chromatin remodeling in mouse ES cells | Bmi1-luciferase knock-in reporter, 24 h; 100% = twice the neutral-well signal | reporter increase, % at 12.5 µM | hit rate 2% among 350,000 | AID 602393; in the data active means activation above about 40%; inconclusive means no clear call, values can overlap the other calls;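 further: 0% = median of the plate's neutral control wells and 100% = double that signal; a rise in the Bmi1 reporter signal indicates esBAF inhibition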
XiGFP reactiv – reactivates the inactive X chromosome in mouse fibroblasts. AID 743238. XiGFP mouse fibroblasts, % GFP-positive cells imaging, 3 d; cells co-treated with 5-aza-dC sensitizer; scaled so ellipticine positive control = 100%. hit rate 0.055% among 360,000. activation, % at 7.58 µM;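 active means mean normalized replicate activation at least 10% and every replicate at or above 10%; inconclusive means only one of the two criteria met; inactive means mean below 10% and not all replicates reach 10%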;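 further: 0% = median of on-plate neutral control wells and 100% = ellipticine 6 µM median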
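assay system = SV40-immortalized XiGFP fibroblast cells, line 68-5-11 | buffer or medium = DMEM plus 5-aza-dC sensitizer | doses = single-point pinned compound dosing | times = 3-day compound exposure, then 15 min fixation at room temperature | benchmarks = positive control ellipticine, 6 µM final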
Wnt bcat act – activates Wnt/beta-catenin signaling in a reporter cell assay. activator, plate reader. activation, % at 9.35 µM. hit rate 1.2% among 300,000. AID 743398; in the data active means activation above about 30%, passing the limit was not always enough; inconclusive means no clear call, values can overlap the other calls;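 further: 0% = neutral control wells and 100% = positive control wells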
AlphaScreen art – interferes with AlphaScreen signal, flagging NSD2 false positives. shares compounds with NSD2 inh. AlphaScreen artifact counterscreen, preloaded methylated H4 peptide. AC35, µM (doses to about 10 µM), for the others: top-dose activity change, negative = signal loss. hit rate 9.4% among 1,500; call rule not given here
Active calls of the source: *.

How did C[C@@H]1CN([C@H](C)CO)C(=O)c2cc(C#CC3CCCC3)cnc2O[C@@H]1CN(C)Cc1ccncc1 do in these assays?
Casp6 inh: 1.3; esBAF inh: -1.9; XiGFP reactiv: -0.3

What do the screens show for `O=C(NNc1ccccc1F)c1ccccc1`?
NSD2 inh: -0.7; Casp6 inh: 1.2; XiGFP reactiv: 0.3; Wnt bcat act: 2.5

What do the screens show for `Cc1ccc(S(=O)(=O)N(C)C[C@@H]2Oc3ccc(NC(=O)NC(C)C)cc3CC(=O)N([C@@H](C)CO)C[C@@H]2C)cc1`?
Casp6 inh: -0.7; esBAF inh: -1.2; XiGFP reactiv: 0.0

What do the screens show for `COc1cccc(CNC(=O)C[C@H]2CC[C@H](NS(=O)(=O)c3ccccc3OC)[C@H](CO)O2)c1`?
Casp6 inh: 1.2; esBAF inh: -1.8; XiGFP reactiv: 0.4

What do the screens show for `Cc1ccccc1-c1nc(-c2ccc(Br)o2)no1`?
MITF TRPM1 HTS: 32.0; NSD2 inh: -1.8; Casp6 inh: -0.2; esBAF inh: 15.1; XiGFP reactiv: -0.1; Wnt bcat act: inconclusive

Results for Oc1ccc(/C=N/N2CCOCC2)c(O)c1O ?
MITF TRPM1 HTS: -13.6; NSD2 inh: 86.6*; Casp6 inh: 7.4; XiGFP reactiv: 0.0; Wnt bcat act: -1.8; AlphaScreen art: -2.4%

Results for FC(F)(F)c1ccc(N/N=C/c2cccnc2)nc1 ?
MITF TRPM1 HTS: 53.6; NSD2 inh: 116.3*; Casp6 inh: 0.0; esBAF inh: 33.6; XiGFP reactiv: 0.2; Wnt bcat act: 1.4; AlphaScreen art: -2.4%

What do the screens show for `CCCCN1/C(=C/c2ccc3ccccc3[n+]2CC)Sc2ccccc21`?
MITF TRPM1 HTS: -68.2; NSD2 inh: 26.1

What do the screens show for `CS(=O)(=O)N1[C@@H]2CN(CC(F)(F)F)C[C@H]1C2c1ccc(Br)cc1` (some centres not stated)?
XiGFP reactiv: 0.1

Results for O=C1C=C(N2CCCCC2)c2ccccc2C1=O ?
NSD2 inh: 114.1*; Casp6 inh: 99.6*; esBAF inh: -41.5; XiGFP reactiv: 0.3; Wnt bcat act: -11.9; AlphaScreen art: -0.4%

What do the screens show for `COc1ccc2c3c(n(C)c2c1)[C@@H](CO)N(C(=O)Nc1ccc(F)cc1)CC31CCN(C(=O)CC2CC2)CC1`?
XiGFP reactiv: 0.2

What do the screens show for `Cc1ccc(NC(=O)c2cc3ccccc3oc2=O)cc1S(=O)(=O)N(C)C`?
MITF TRPM1 HTS: -74.9; NSD2 inh: 2.0

How did CO[C@H]1CN(C)C(=O)c2ccc(NC(=O)C3CC3)cc2OC[C@H](C)N(CC2CCOCC2)C[C@@H]1C do in these assays?
Casp6 inh: 2.2; XiGFP reactiv: 0.2

Results for COC1=C(c2ccccc2)C(=O)c2ccccc2C1=O ?
MITF TRPM1 HTS: -73.8; NSD2 inh: 80.7*; XiGFP reactiv: 0.3; Wnt bcat act: -1.6; AlphaScreen art: -1.2%

How did Oc1ccccc1C=NN=CC=Cc1ccccc1 do in these assays?
MITF TRPM1 HTS: 46.1; NSD2 inh: 0.8; Casp6 inh: -3.6; XiGFP reactiv: 0.1; Wnt bcat act: -2.9

How did Nc1ccc2c(O)cc(S(=O)(=O)O)cc2c1 do in these assays?
MITF TRPM1 HTS: -10.6; NSD2 inh: 80.2*; Casp6 inh: 76.8*; esBAF inh: -6.4; XiGFP reactiv: 0.3; Wnt bcat act: -4.8; AlphaScreen art: -20.8%

How did CC(C)c1ccc(NC(=S)N2CCCC(c3ccc(F)cc3)=N2)cc1 do in these assays?
MITF TRPM1 HTS: 0.3; NSD2 inh: 60.0*; Casp6 inh: 0.7; esBAF inh: -7.5; XiGFP reactiv: 0.0; Wnt bcat act: 3.0; AlphaScreen art: 0.3%

Results for Cc1noc(C)c1NC(=O)Nc1ccc2c(c1)C(=O)N([C@@H](C)CO)C[C@@H](C)[C@H](CN(C)S(=O)(=O)c1cccs1)O2 ?
Casp6 inh: -0.1; esBAF inh: 3.5; XiGFP reactiv: 0.2

How did Cc1ccc(C(=O)NC(=S)c2c(C)cc3ccccn23)cc1 do in these assays?
NSD2 inh: 92.3*; Casp6 inh: -1.6; esBAF inh: 17.2; XiGFP reactiv: 0.2; Wnt bcat act: 28.7; AlphaScreen art: 6.38µM*

What do the screens show for `Cc1cc(C)nc(NS(=O)(=O)c2ccc(-n3cccc3)cc2)n1`?
NSD2 inh: 72.7*; esBAF inh: -2.3; Wnt bcat act: 5.3; AlphaScreen art: -1.1%

Results for Cc1cc(Cl)c(OCCN2C(=O)NC(C)(C)C2=O)c(Br)c1 ?
MITF TRPM1 HTS: -0.9; NSD2 inh: 70.6*; esBAF inh: 1.0; Wnt bcat act: 2.8; AlphaScreen art: 0.4%

Results for CCCN(CCC)CCCNC(=O)c1ccc(CS(=O)(=O)c2c(Cl)cccc2Cl)o1 ?
MITF TRPM1 HTS: 3.0; NSD2 inh: 62.9*; Casp6 inh: -23.3; esBAF inh: -0.3; XiGFP reactiv: 0.2; Wnt bcat act: 0.8; AlphaScreen art: -5.3%

How did CCOC(=O)C1=C(C)N(C)C(=S)NC1c1ccccc1Cl (configuration not stated) do in these assays?
MITF TRPM1 HTS: -9.9; NSD2 inh: 96.0*; esBAF inh: -7.1; AlphaScreen art: 1.1%

Results for COc1cccc(C(=O)N2C[C@@H]3[C@H](c4ccccc42)[C@@H](CO)N3C(=O)c2ccccc2)c1 ?
Casp6 inh: -1.5; esBAF inh: -6.4; XiGFP reactiv: 0.0

How did O=C(c1ccccc1OCc1ccccc1Br)N1CCN(c2ncccn2)CC1 do in these assays?
MITF TRPM1 HTS: 9.3; NSD2 inh: 99.1*; esBAF inh: 4.6; AlphaScreen art: -4.7%

What do the screens show for `Cc1cc(Cl)cc(Br)c1OCCCN1C(=O)NC(C)(C)C1=O`?
MITF TRPM1 HTS: -2.4; NSD2 inh: 72.7*; esBAF inh: 3.7; AlphaScreen art: -2.8%

How did C/C(NCCc1ccccc1)=C1/CCOC1=O do in these assays?
NSD2 inh: 65.0*; Casp6 inh: 0.3; esBAF inh: -0.1; XiGFP reactiv: 0.0; Wnt bcat act: 1.9; AlphaScreen art: -5.9%

Results for CCN(CC)CCNC(=O)c1cc2cc(Br)ccc2s1 ?
MITF TRPM1 HTS: -2.4; NSD2 inh: 56.4*; XiGFP reactiv: 0.0; Wnt bcat act: -0.3; AlphaScreen art: -4.2%

What do the screens show for `O=C(COC(=O)c1ccc([N+](=O)[O-])o1)NC1CCS(=O)(=O)C1` (configuration not stated)?
MITF TRPM1 HTS: -3.8; NSD2 inh: 74.0*; Casp6 inh: 48.6*; XiGFP reactiv: -0.1; AlphaScreen art: 0.8%
